Experiments:
[1] = Octanol-water partition coefficient, log KOW of the compound; format: physicochemical
[2] = Octanol-air partition coefficient, log KOA of the compound; format: physicochemical
[3] = species on record: Homo sapiens; test: Biomagnification factors in human; format: ADME, organism-based; details: in vivo
Method in brief: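 Modelled, not measured: a bioaccumulation model using fugacity D-values (respiration, diet, faeces, urine, metabolism, lactation, growth) gives BMF as fB/fD or CB/CD relative to diet. The Inuit diet is taken as Arctic fish and wildlife (caribou, ringed seal, walrus, beluga) plus southern Canadian agricultural foods, the latter simulated from Great Lakes food chains. KOA is evaluated at 37 °C.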

[4] = Biomagnification factors in Diporeia; format: ADME

Row | Compound | logP ([1]; read-out: LogP) | log KOA [2] | BMF [3] | BMF [4] | logP [1]
1 | Cc1c([N+](=O)[O-])c(C)c([N+](=O)[O-])c(C(C)(C)C)c1[N+](=O)[O-] | 4.1 | 8.9 | 89 | < 1 | –
2 | Brc1ccc(Oc2ccc(Br)cc2Br)c(Br)c1 | 6 | 9.8 | 98 | 2.2 | –
3 | Brc1c(Br)c(Br)c(Oc2c(Br)c(Br)c(Br)c(Br)c2Br)c(Br)c1Br | – | 13.1 | 8 | 1 | 9.9
4 | Brc1ccc(Oc2cc(Br)c(Br)cc2Br)c(Br)c1 | 6.8 | 11.2 | 98 | 2.5 | –
5 | Clc1cc(Cl)c(-c2cc(Cl)c(Cl)c(Cl)c2Cl)cc1Cl | 7.5 | 10.9 | 95 | 2.5 | –
6 | O=S1OC[C@@H]2[C@H](CO1)[C@@]1(Cl)C(Cl)=C(Cl)[C@@]2(Cl)C1(Cl)Cl (stereo partly specified) | 3.7 | 7.1 | 23 | < 1 | –
7 | Clc1cc(Cl)c(Cl)cc1Cl | 4.7 | 6.3 | 5.9 | < 1 | –
8 | Clc1cc(Cl)cc(Cl)c1 [1,3,5-TRICHLOROBENZENE] | 3.5 | 4.7 | < 1 | < 1 | –
9 | Clc1cc(Cl)c(-c2cc(Cl)c(Cl)cc2Cl)cc1Cl [2,2',4,4',5,5'-HEXACHLOROBIPHENYL] | 7.5 | 9.6 | 96 | 2.5 | –
10 | Cl[C@H]1[C@H](Cl)[C@@H](Cl)[C@H](Cl)[C@@H](Cl)[C@@H]1Cl [BETA-HEXACHLOROCYCLOHEXANE] | 3.8 | 8.9 | 84 | < 1 | –
11 | OC(c1ccc(Cl)cc1)(c1ccc(Cl)cc1)C(Cl)(Cl)Cl [DICOFOL] | 3.5 | 8.9 | 76 | < 1 | –
12 | ClC1=C(Cl)[C@]2(Cl)[C@@H]3[C@@H]4C[C@@H]([C@H]5O[C@@H]45)[C@@H]3[C@@]1(Cl)C2(Cl)Cl [DIELDRIN] | 5.4 | 8.8 | 93 | 1.7 | –
13 | ClC(Cl)=C(Cl)C(Cl)=C(Cl)Cl [HEXACHLOROBUTADIENE] | 4.5 | 3.9 | < 1 | < 1 | –
14 | ClC1(Cl)C2(Cl)C3(Cl)C4(Cl)C(Cl)(Cl)C5(Cl)C3(Cl)C1(Cl)C5(Cl)C24Cl (stereo unspecified) [MIREX] | 8.1 | 9.6 | 82 | 1 | –
15 | Clc1cc(Cl)c(Cl)c(Cl)c1Cl [PENTACHLOROBENZENE] | 5 | 6.9 | 16 | < 1 | –
16 | Clc1c(Cl)c(Cl)c(Cl)c(Cl)c1Cl [PERCHLOROBENZENE] | 5.5 | 7.7 | 55 | 1.8 | –
17 | C=Cc1ccccc1 [STYRENE] | 2.5 | 4.9 | < 1 | < 1 | –
18 | O=S(=O)(c1ccc(Cl)cc1)c1cc(Cl)c(Cl)cc1Cl [TETRADIFON] | 4.6 | 11.4 | 97 | < 1 | –
19 | CCCN(CCC)c1c([N+](=O)[O-])cc(C(F)(F)F)cc1[N+](=O)[O-] [TRIFLURALIN] | 4.4 | 7.2 | 28 | < 1 | –
